From ChEMBL document CHEMBL5055635, “High-Throughput Crystallography Reveals Boron-Containing Inhibitors of a Penicillin-Binding Protein with Di- and Tricovalent Binding Modes” (J Med Chem, 2021) come the findings set out here.

Activity calls are given as the source filed them. The calls are words filed in the database; no cut-off is given here.

Test [1] relates to Pseudomonas aeruginosa. Briefly: Inhibition of Pseudomonas aeruginosa PBP3 using bocillin FL as a fluorogenic substrate assessed as residual activity at 1 mM preincubated for 1 hr followed by substrate addition measured after 30 mins by fluorescence anisotropy assay relative to control. In a few lines:
(§1)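 Purified PBP (60 nM) preincubated with compound for 1 h at 30 °C in 100 mM sodium phosphate pH 7 with 0.01% Triton. BOCILLIN FL (30 nM) was then added, and fluorescence anisotropy was read after 30 min. Residual activity is the percentage of the uninhibited control. Run in triplicate.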
(In fluorescence polarisation assays a small probe gives low polarisation when free and higher when bound to something large.)

The test system of test [2] is Pseudomonas aeruginosa. The test can be described thus: Synergistic antimicrobial activity against Pseudomonas aeruginosa PAO1 assessed as bacterial growth inhibition in presence of piperacillin incubated for 18 hrs by checkerboard titration method. The format is functional, organism-based.
Test [3] relates to Haemophilus influenzae. Briefly: Inhibition of Haemophilus influenzae PBP3 assessed as residual activity at 1 mM preincubated for 1 hr followed by substrate addition measured after 30 mins by fluorescence anisotropy assay relative to control. Summed up: as §1
The subject of test [4] is Pseudomonas aeruginosa. Briefly: Inhibition of Pseudomonas aeruginosa PBP3 at 1 mM using bocillin FL as a fluorogenic substrate preincubated for 0 to 60 mins followed by substrate addition measured after 30 mins by fluorescence anisotropy assay. The conditions noted are these: time 0-60 min. Summed up: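 PaPBP3 preincubated with compound for 0, 30 or 60 min before BOCILLIN FL was added to start the reaction. Otherwise the standard FA competition format: 60 nM protein, 30 nM BOCILLIN FL, pH 7 sodium phosphate with 0.01% Triton, 30 °C.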

Test [5] has as its system Neisseria gonorrhoeae. The test can be described thus: Inhibition of Neisseria gonorrhoeae PBP2 assessed as residual activity at 1 mM preincubated for 1 hr followed by substrate addition measured after 30 mins by fluorescence anisotropy assay relative to control. In a few lines: as §1
Test [6] concerns Escherichia coli. The test can be described thus: Antimicrobial activity against Escherichia coli […] assessed as bacterial growth inhibition incubated for 18 hrs by CLSI protocol based broth microdilution method. Type of test: functional. For orientation: Dilution methods test growth across graded concentrations, often in twofold steps.
The test system of test [7] is Escherichia coli. Briefly: Synergistic antimicrobial activity against Escherichia coli […] assessed as bacterial growth inhibition in presence of piperacillin incubated for 18 hrs by checkerboard titration method. Type of test: functional, organism-based.
The test system of test [8] is Pseudomonas aeruginosa. Briefly: Antimicrobial activity against Pseudomonas aeruginosa PAO1 assessed as bacterial growth inhibition incubated for 18 hrs by CLSI protocol based broth microdilution method. Type of test: functional.
The test system of test [9] is Acinetobacter baumannii. The test can be described thus: Antimicrobial activity against Acinetobacter baumannii ATCC 19606 assessed as bacterial growth inhibition incubated for 18 hrs by CLSI protocol based broth microdilution method. The format is functional. The conditions noted are these: ATCC 19606 = CIP 70.34 = JCM 6841.
The test system of test [10] is Pseudomonas aeruginosa. Briefly: Reversible inhibition of Pseudomonas aeruginosa PBP3 using nitrocefin as substrate assessed as increase in irreversibly bound ceftazidime IC50 by two-fold dilution assay. Conditions: dose 150.0 µM.
In test [11] the test system is Neisseria gonorrhoeae. Briefly: Antimicrobial activity against Neisseria gonorrhoeae ATCC 49226 assessed as bacterial growth inhibition incubated for 18 hrs by CLSI protocol based broth microdilution method. The format is functional.
Test [12] concerns Pseudomonas aeruginosa. The test can be described thus: Antimicrobial activity against permeabilized Pseudomonas aeruginosa assessed as bacterial growth inhibition incubated for 18 hrs by CLSI protocol based broth microdilution method. The format is functional. The conditions noted are these: dose 150 µM.
The subject of test [13] is Escherichia coli. The test can be described thus: Inhibition of Escherichia coli PBP3 assessed as residual activity at 1 mM preincubated for 1 hr followed by substrate addition measured after 30 mins by fluorescence anisotropy assay relative to control. Summed up: as §1
Test [14] concerns Haemophilus influenzae. Briefly: Antimicrobial activity against Haemophilus influenzae ATCC 49766 assessed as bacterial growth inhibition incubated for 18 hrs by CLSI protocol based broth microdilution method. The format is functional.
In test [15] the test system is Acinetobacter baumannii. Briefly: Inhibition of Acinetobacter baumannii PBP3 assessed as residual activity at 1 mM preincubated for 1 hr followed by substrate addition measured after 30 mins by fluorescence anisotropy assay relative to control. In a few lines:
as §1

For test [16], the system named is Pseudomonas aeruginosa. Briefly: Inhibition of Pseudomonas aeruginosa PBP3 using bocillin FL as a fluorogenic substrate assessed as residual activity at 100 uM preincubated for 1 hr followed by substrate addition measured after 30 mins by fluorescence anisotropy assay relative to control. In a few lines: as §1
In test [17] the test system is Pseudomonas aeruginosa. The test can be described thus: Inhibition of Pseudomonas aeruginosa PBP3 using (2-((benzoyl-D-alanyl)thio)acetic acid) as a substrate assessed as residual activity by measuring substrate turnover at 100 uM incubated for 1 hr followed by substrate addition by absorbance based assay relative to control. In a few lines: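 PaPBP3 (400 nM; 200 nM final) incubated with compound for 1 h at 30 °C in 100 mM sodium phosphate pH 7 with 0.01% Triton. S2d and DTNB (1 mM each, final) were then added, and A412 was followed at 30 °C. Initial rates were corrected for non-enzymatic hydrolysis, measured with 1 mM aztreonam. Residual activity is the percentage of the untreated control. Three technical replicates, standard error.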

For the molecule `O=C1CN(C(=O)CNC(=O)c2ccc3c(c2)B(O)OC3)CCN1`, the Activity in the test on Pseudomonas aeruginosa [1] was over 90%.
Same read-out and setting: to `OB(O)c1cccc(-c2nnn[nH]2)c1` belongs 82%; to `O=C(O)C[C@@H]1OB(O)c2ccc(OCc3ccccc3)cc21`, 20%.
As to `NC(=O)[C@H](NC(=O)c1ccc2c(c1)B(O)OC2CC(=O)O)c1ccccc1` (stereo partly specified), the outcome with Pseudomonas aeruginosa [2] and in the test on Escherichia coli [7] was inactive. Further, the Activity with Haemophilus influenzae [3] was 32%; with Neisseria gonorrhoeae [5], over 90%; in the test on Escherichia coli [13] it was over 90%; in the test with Acinetobacter baumannii [15], 73%. In addition, the inhibition result with Pseudomonas aeruginosa [4] and with Pseudomonas aeruginosa [10] was “inactive” in each case. Also, the MIC in the test on Escherichia coli [6], in the test on Pseudomonas aeruginosa [8], in the test with Acinetobacter baumannii [9], in the test with Neisseria gonorrhoeae [11], in the test on Pseudomonas aeruginosa [12] and with Haemophilus influenzae [14] was over 64 µg/mL throughout.
`COC(=O)[C@H](NC(=O)c1ccc2c(c1)B(O)OC2)c1ccccc1`: the Activity with Pseudomonas aeruginosa [16] and in the test with Pseudomonas aeruginosa [17] was over 90% each time. For the same molecule, the MIC in the test on Escherichia coli [6], in the test with Pseudomonas aeruginosa [8] and in the test on Pseudomonas aeruginosa [12] was over 64 µg/mL each time.
Regarding `CN1CCN(C(=O)CNC(=O)c2ccc3c(c2)B(O)OC3)CC1=O`, the Activity in the test on Pseudomonas aeruginosa [1] was over 90%.
In the case of `CN1CCN(C(=O)CNC(=O)c2ccc3c(c2)B(O)OC3CC(=O)O)CC1=O` (stereo unspecified), the MIC with Escherichia coli [6], in the test with Pseudomonas aeruginosa [8] and with Pseudomonas aeruginosa [12] was over 64 µg/mL each time.
Regarding `O=C(c1ccc2c(c1)B(O)OC2)N(Cc1ccccc1)Cc1ccccc1`, the Activity in the test on Pseudomonas aeruginosa [16] was 87%. Also, the MIC in the test on Escherichia coli [6], in the test with Pseudomonas aeruginosa [8] and with Pseudomonas aeruginosa [12] was over 64 µg/mL in each case.
On to `CN1CCN(C(=O)[C@@H](Cc2ccccc2)NC(=O)c2ccc3c(c2)B(O)OC3)CC1=O`, for which the Activity in the test on Pseudomonas aeruginosa [1] was over 90%.
